Paper PMC4830347 (Journal of the American Chemical Society, 2016)

Legend:
[1] = test system: HeLa cells; experiment: MTT cell viability assay, HeLa cells; format: cell-based
Summary of the method: (§1)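 HeLa or Saos-2 cells seeded at 1 × 10^4 cells/well and incubated 48 h with test compound in culture medium (200, 300, 400 μM) before MTT read-out; IC50 after 48 h. Inhibitor experiments used test compound at 500 μM for 48 h with or without l-Phe (3 mM) or levamisole (1 mM). Separately, exogenous ALP (5 U/mL) was added together with test compound.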

[2] = test system: Saos-2 cells; experiment: MTT cell viability assay, Saos-2 cells; format: cell-based; settings: Saos-2, six precursors 500 μM, 48 h
Summary of the method: as §1

Row | SMILES | rescue of precursor-treated cells by TNAP inhibitor ([1]; HeLa, six precursors 500 μM, inhibitor 1 mM, 48 h) | rescue of precursor-treated cells by TNAP inhibitor ([2]; inhibitor 1 mM) | cell compatibility ([1]; 3 mM, cell culture) | rescue of precursor-treated cells by PLAP inhibitor ([2]; L-Phe 3 mM)
1 | c1ccc(C2CN3CCSC3=N2)cc1 (single isomer, unassigned; (-)) [(−)-tetramisole] | hardly rescues HeLa cells | significantly increases the cell viability |  | 
2 | N[C@@H](Cc1ccccc1)C(=O)O [L-Phe, L-phenylalanine] |  |  | cell compatible | hardly rescue the Saos-2 cells at all
